The results in this text go back to ChEMBL document CHEMBL1212775, “A novel class of meso-tetrakis-porphyrin derivatives exhibits potent activities against hepatitis C virus genotype 1b replicons in vitro” (Antimicrob Agents Chemother, 2010).

In series [1] the test system is Hepatitis B virus. Description: Antiviral activity against Hepatitis B virus infected in human 2.2.15 cells assessed as reduction of […] after 72 hrs by southern DNA hybridization method. In kind it is functional, organism-based. The following applies: HepG2 2.2.15, 72 h.
Series [2] concerns CCRF-CEM. In words: Mitochondrial DNA toxicity in human CEM cells. In kind it is cell-based. Summed up:
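CEM cell lysates slot-blotted and hybridized with an mtDNA-specific probe, then reprobed with an Alu probe as internal control. Bands quantified by autoradiography and densitometry.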

For series [3], the system named is Hepatitis C virus. In words: Antiviral activity against Hepatitis C virus genotype 1b Con1 infected in human Huh-luc/neo-ET replicon cells assessed as reduction of replicon luciferase signal after 72 hrs by luciferase reporter assay in presence of 0% fetal bovine serum. In kind it is functional, organism-based, Hepacivirus hominis. In short, it runs like this: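 Huh-luc/neo-ET cells without G418, incubated with serially diluted compounds in medium containing 5%, 10%, 20% or 40% (vol/vol) FBS. Firefly luciferase read after 72 h. EC50 from dose-effect curves. The 0% value is a theoretical EC50 extrapolated from the plot of EC50 versus serum level. Means ± SD of three independent experiments.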

Series [4] concerns Hepatitis C virus. Description: Antiviral activity against Hepatitis C virus genotype 1b Con1 infected in human Huh-luc/neo-ET replicon cells assessed as reduction in viral RNA level after 48 hrs by RT-PCR. In kind it is functional, organism-based, Hepacivirus hominis. Summed up:
(§1)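 Cells seeded at 1 × 10^5 per well and treated with DMSO or compound up to 250 nM for 24, 48 or 72 h. Total RNA diluted to 50 ng/μl. Replicon RNA (5′ UTR) measured in triplicate by one-step qRT-PCR, normalized to β-actin mRNA, and expressed as percent of mock control. Three independent repeats.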

The subject of series [5] is Hepatitis C virus. Description: Antiviral activity against Hepatitis C virus genotype 1b Con1 infected in human Huh-luc/neo-ET replicon cells assessed as reduction in viral RNA level after 72 hrs by RT-PCR. In kind it is functional, organism-based, Hepacivirus hominis. In short, it runs like this:
as §1

In series [6] the test system is Hepatitis C virus. In words: Antiviral activity against Hepatitis C virus genotype 2a JFH1 infected in human YSGR-JFH replicon cells assessed as inhibition of virus RNA level after 72 hrs by quantitative RT-PCR. As to conditions: subtype 2a JFH1, 72 h. In kind it is functional, organism-based, Hepacivirus hominis. In short, it runs like this: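 YSGR-JFH genotype 2a subgenomic replicon cells (maintained with 400 μg/ml G418), 1 × 10^5 per well, incubated with DMSO, serially varied compound, or IFN-α-2a for 72 h. HCV RNA by qRT-PCR normalized to β-actin, as percent of mock-treated control. Mean ± SD of three independent experiments.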

In series [7] the test system is Hepatitis C virus. In words: Antiviral activity against Hepatitis C virus genotype 1b Con1 infected in human Huh-luc/neo-ET replicon cells assessed as viral replicon survival dosed at 50 nM incubated for 12 days followed by compound removal and reintroduction of 250 ug/ml G418 measured after 6 days post compound withdrawal. In kind it is functional, Hepacivirus hominis. In short, it runs like this:
(§2)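 Huh-luc/neo-ET cells were seeded at 2 × 10^5 per well and kept without G418 for 12 days with DMSO or up to 1 μM drug. Cells were split every 3 days, with medium and drug renewed. Drug was then removed and 250 μg/ml G418 added for 12 more days, sampling at confluence. HCV 5′UTR RNA was measured by one-step qRT-PCR, normalised to β-actin and expressed relative to mock. Viability was read by CellTiter-Glo as % of mock.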

Series [8] has as its system Hepatitis C virus. Description: Antiviral activity against Hepatitis C virus genotype 1b Con1 infected in human Huh-luc/neo-ET replicon cells assessed as inhibition of viral rebound dosed at 1 uM incubated for 12 days followed by compound removal and reintroduction of 250 ug/ml G418 measured after 9 days post compound withdrawal. As to conditions: Hepacivirus hominis. In kind it is functional, organism-based. In short, it runs like this: as §2

Series [9] relates to Hepatitis C virus. Description: Antiviral activity against Hepatitis C virus genotype 1b Con1 infected in human Huh-luc/neo-ET replicon cells assessed as inhibition of viral rebound dosed at 300 nM incubated for 9 days followed by compound removal and reintroduction of 250 ug/ml G418 measured after 15 days post compound withdrawal. In kind it is functional, organism-based. As to conditions: Hepacivirus hominis. In short, it runs like this: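 In a separate run, Huh-luc/neo-ET replicon cells were treated for 9 days without G418. Drug was then withdrawn and cells were kept for a 15-day rebound period under G418 selection. Surviving cells were scored as the fraction of the population that outlasted selection.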

Series [10] can be described thus: Cytotoxicity against human Huh-7 cells by luminescence based cell viability assay.

The source made the active and inactive calls. No cut-off for these calls is given here.

With `O=C(O)c1cc(C(=O)O)cc(-c2ccc(-c3c4nc(c(-c5ccc(-c6cc(C(=O)O)cc(C(=O)O)c6)cc5)c5ccc([nH]5)c(-c5ccc(-c6cc(C(=O)O)cc(C(=O)O)c6)cc5)c5ccc([nH]5)c(-c5ccc(-c6cc(C(=O)O)cc(C(=O)O)c6)cc5)c5nc3C=C5)C=C4)cc2)c1`, the EC50 in [1] was over 20000 nM; in [3], 6.5 nM; in series [4] it was 36.2 nM; in series [5], 29.2 nM; in series [6] it was 1380 nM. For the same compound, in series [2], the concentration for half-maximal inhibition (IC50) was over 50000 nM. Moreover, the inhibition entry in [4] (Hepacivirus hominis) and in series [5] (Hepacivirus hominis) was “Dose-dependent effect” throughout. The Survival in [7] was found to be 8.5%. The inhibition result in series [8] and in series [9] was “Active” throughout. In series [10], this compound displayed a CC50 of over 50000 nM.
